Experimental data published in paper PMC5433042 (Chemical Science, 2014).

Tests used:
HeLa cells = experiment: Resazurin cell viability assay, HeLa; assay type: cell-based, human
Method in brief: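 HeLa cells are kept in DMEM with 5% FCS, penicillin/streptomycin, at 37 °C and 5% CO2. Cells are seeded in triplicate at 4 × 10^3 per well one day ahead, then exposed 48 h to increasing concentrations diluted in medium from 10 mg mL−1 DMSO stocks. Medium is then replaced with resazurin (0.2 mg mL−1 final) for 4 h at 37 °C, and resorufin fluorescence is read at ex 540/em 590 nm.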

B. subtilis 168 [1] = experiment: BacLight membrane disruption assay; assay type: cell-based, Bacillus subtilis; conditions: 8 μg mL^–1 (2× MIC), nisin 0.75 μg mL^–1; 15 minutes
Method in brief: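 B. subtilis 168 is grown in Belitzky minimal medium to early log phase and exposed for 15 min; untreated aliquot serves as control. Cells are stained 15 min with a 1:1 SYTO 9/propidium iodide mix (1 μL per mL cells), washed twice in 100 mM Tris/1 mM EDTA pH 7.5, then examined by fluorescence microscopy. Red or orange cells in the overlay indicate permeabilized membranes.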

B. subtilis 168 [2] = experiment: Cell wall integrity assay; assay type: cell-based, Bacillus subtilis; conditions: 8 μg mL^–1 (2× MIC), nisin 0.75 μg mL^–1; 15 minutes
[3] = test system: B. subtilis 1981 GFP-MinD; experiment: GFP-MinD delocalization assay; assay type: cell-based, Bacillus subtilis; conditions: 8 μg mL^–1 (2× MIC), nisin 0.75 μg mL^–1; 15 minutes

| Molecule | IC50 HeLa (HeLa cells; 48 h) [μg mL^–1] | IC50 (HeLa cells; read-out: IC50 HeLa, 48 h) [µM] | membrane permeabilization, BacLight staining (B. subtilis 168 [1]) | cell wall integrity after acetic acid/methanol fixation (B. subtilis 168 [2]) | GFP-MinD localization (membrane depolarization) [3] |
| --- | --- | --- | --- | --- | --- |
| N.N.[Cl][Pt][Cl] [Cisplatin] | 3.5 ± 0.9 | 11.5 ± 2.9 |  |  |  |
| nisin (ITSISLCTPGCKTGALMGCNMKTATCHCSIHVSK; not fully specified; Lantibiotic nisin-A; UniProt P13068 24-57, looked up) |  |  | red fluorescencing cells | membrane extrusions | MinD delocalization |
